bIAP act: bovine intestinal alkaline phosphatase activators, primary screen, biochemical, bovine IAP, CDP-star luminescence | alkaline phosphatase, intestinal [Bos taurus] | purified bovine IAP, 30 min; active compounds read high; fold of DMSO-control signal, blank-subtracted | activation factor at 20 µM | 200,000 compounds, 0.17% hits | AID 1016, 2008;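 active means activation factor of 2 or more at 20 µM, a signal rise over negative controls twice the positive control's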
mIAP act: activators of mouse IAP, primary screen, biochemical, luminescence, uHTS | intestinal alkaline phosphatase [Mus musculus] | muIAP, CDP-Star luminescence, 30 min; active compounds read high; 1 = vehicle-only enzyme signal, 0 = enzyme-free wells | activation factor at 10 µM | 330,000 compounds, 0.24% hits | AID 2805, 2010;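 active means activation factor of at least 2 at 20 µM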
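Assay system: mouse IAP enzyme; reagent: chemiluminescent substrate CDP-Star; dosing: test compounds delivered from DMSO solution; schedule: 30 min at room temperature; measured by: luminescence from enzymatic CDP-Star hydrolysis; controls: DMSO-only wells and no-enzyme negative control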
hIAP inh: human IAP inhibitors, primary screen, biochemical, luminescence, uHTS. Intestinal-type alkaline phosphatase (Homo sapiens), P09923. purified IAP, CDP-Star luminescence, 30 min. inhibition, % at 10 µM. 330,000 compounds, 0.12% hits;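 active means inhibition reaching a set limit with compound at 10 µM in the primary screen, cut at about 35% in these data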
Target sequence (P09923 whole entry, looked up): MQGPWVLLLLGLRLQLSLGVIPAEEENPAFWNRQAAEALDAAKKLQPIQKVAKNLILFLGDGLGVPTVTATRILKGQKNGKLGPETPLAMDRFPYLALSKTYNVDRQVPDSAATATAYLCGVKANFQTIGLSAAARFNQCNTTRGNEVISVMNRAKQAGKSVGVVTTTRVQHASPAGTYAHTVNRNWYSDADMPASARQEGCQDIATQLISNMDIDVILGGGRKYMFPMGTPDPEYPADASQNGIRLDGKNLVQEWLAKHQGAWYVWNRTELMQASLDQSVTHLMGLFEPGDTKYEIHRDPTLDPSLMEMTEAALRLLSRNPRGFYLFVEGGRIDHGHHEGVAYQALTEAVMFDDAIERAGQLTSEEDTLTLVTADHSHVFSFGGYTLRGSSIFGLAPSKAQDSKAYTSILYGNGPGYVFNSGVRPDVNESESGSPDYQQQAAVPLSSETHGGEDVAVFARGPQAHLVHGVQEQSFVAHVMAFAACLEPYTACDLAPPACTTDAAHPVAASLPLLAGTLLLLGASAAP
bIAP inhibitor: bovine intestinal alkaline phosphatase inhibitors, primary screen, selectivity assay for TNAP inhibitor project, biochemical, bovine IAP, CDP-star luminescence; purified bovine IAP, 30 min; inhibition, % at 20 µM; 190,000 tested, under 10 active;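 active means over 50% inhibition of intestinal alkaline phosphatase at 20 µM in the single-dose screen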
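Incubation: 30 min reaction at room temperature / Material: purified bovine intestinal alkaline phosphatase (IAP) enzyme / Input: enzyme at 1/65,000,000 dilution / Dosing: 20 µM single dose / Signal: CDP-star luminescence signal / Reagent: CDP-star chemiluminescent phosphatase substrate, 30 µM final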
mIAP inh: inhibitors of mouse IAP, primary screen, biochemical, luminescence, uHTS; intestinal alkaline phosphatase [Mus musculus]; purified mouse IAP, CDP-Star luminescence, 30 min; inhibition, % at 10 µM; 330,000 compounds, 0.2% hits; AID 2806, 2010;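 active means inhibition of at least 40% at 10 µM in the primary screen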
hIAP activ: human IAP activators, primary screen, biochemical, luminescence, uHTS; Intestinal-type alkaline phosphatase (Homo sapiens), P09923; purified human IAP, CDP-Star luminescence, 30 min; active compounds read high; 1 = vehicle-only enzyme, 0 = enzyme-free background; activation factor at 10 µM; 330,000 compounds, 0.16% hits;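 active means activation factor of the enzyme at least 2-fold when tested at 20 µM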
hIAP act confirm: human IAP activators, confirmation, biochemical, luminescence, single concentration, uHTS hits; shares compounds with hIAP activ; purified IAP, CDP-Star luminescence, 30 min; active compounds read low; activation (%Activity, negative = activation), % at 8.3 µM; 880 compounds, 10% hits; AID 434926, 2010;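 active means at least twofold enzyme activation in any of six single-dose repeats, which the averaged readout prints as negative percent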
Numbers stand for hits; 0 = inactive; - = no result shown. This is a sample that favours compounds with a hit; in the whole collection about 0.79% have one here.

SMILES | bIAP act | mIAP act | hIAP inh | bIAP inhibitor | mIAP inh | hIAP activ | hIAP act confirm
COc1ccc([C@H]2CC(=O)C=C(c3cccc(OC)c3OC)C2)cc1OC | - | 0 | 0 | - | 0 | 0 | -
COc1ccc(C(=O)O)c(O)c1 | - | 0 | 0 | - | 0 | 0 | -
C=CC[C@@H](CC(=O)N(CCO)Cc1ccccc1)C(=O)NC[C@H](OC(=O)[C@@H](CC=C)Cc1ccc(F)cc1)c1ccccc1 | - | 0 | 0 | - | 0 | 0 | -
COc1ccc(NC(=S)NNC(=O)c2nnn(-c3ccccc3)c2C)cc1 | 0 | 0 | 0 | 0 | 0 | 2.1 | 0
Cc1ccc(C(=O)NC(=S)NNC(=O)c2ccccc2O)cc1 | - | 0 | 0 | - | 0 | 2.4 | 0
Cc1ccc(S(=O)(=O)Nc2nc3ccccc3nc2NCc2ccco2)cc1 | 0 | 0 | 0 | 0 | 0 | 2.1 | 0
O=C(Cn1nnc2ccccc2c1=O)NCCc1ccc(Cl)cc1Cl | 0 | 0 | 37 | 0 | 0 | 0 | 0
CC(C)[C@H](NC(=O)c1cccc(CN(Cc2ccccc2)C(=O)c2ccccc2)c1)C(=O)O | - | 0 | 0 | - | 0 | 0 | -
N#CC1=C2SCN(c3ccccc3)CN2C(=O)CC1c1cccs1 (configuration not stated) | 0 | 0 | 0 | 0 | 0 | 0 | -
O=C(CCNS(=O)(=O)c1ccccc1C(F)(F)F)NNC(=O)c1csc(N2CCOCC2)n1 | - | 0 | 0 | - | 0 | 2.1 | 0
COc1ccc(C(CC(=O)Nc2ccccc2OC)n2cccc2)cc1 (configuration not stated) | 0 | 0 | 0 | 0 | 0 | 0 | -
COc1ccc(CN2CCC(Oc3ccc(C(=O)N4CCCC4)cc3)CC2)c(F)c1 | - | 0 | 0 | - | 0 | 0 | -
O=C(CN1CCCC1)Nc1ccc(F)cc1 | 0 | 0 | 0 | 0 | 0 | 0 | -
CCC1=NN2C(=N)/C(=C/c3c(C)nn(-c4ccccc4)c3Cl)C(=O)N=C2S1 | 0 | 0 | 0 | 0 | 0 | 0 | -
Cc1ccc(NC(=O)NC2CCCc3ccccc32)cc1 (configuration not stated) | - | 0 | 0 | - | 0 | 0 | -
C=C1/C=C(\C)[C@](C)(O)C[C@H](O)CC(=O)[C@H](O)[C@@H](O)[C@H](C)C[C@H](C)OC(=O)/C(C)=C/CC/C=C/[C@@H]2O[C@H]2C[C@H](C)C1 | - | 0 | 0 | - | 0 | 0 | -
Cc1cccc(CC(Cc2nc3ccccc3[nH]2)c2nc3ccccc3[nH]2)c1 (configuration not stated) | 4.3 | 0 | 0 | 0 | 0 | 2.4 | 0
COc1ccc(Cl)cc1NC(=S)NCCO | 0 | 0 | 0 | 0 | 0 | 0 | -
Cc1ccc(C(=O)NC(C)c2nc3ccccc3n2CC(=O)Nc2c(C)cc(C)cc2C)cc1 (configuration not stated) | - | 2.7 | 0 | - | 0 | 4 | 0
COc1ccc(-c2ccc(OC)cc2C(=O)O)cc1 | 0 | 0 | 36 | 0 | 0 | 0 | 0
CCCCN(C(=O)CSCc1c(C)noc1C)c1c(N)n(CCCC)c(=O)[nH]c1=O | - | 0 | 0 | - | 0 | 0 | -
Cc1c(/C=N/NC(=O)c2cc(Br)ccc2O)c(=O)n(C)c(=O)n1C | - | 0 | 0 | - | 0 | 2.1 | 0
Cc1ccc(NC(=O)c2sc3ccccc3c2Cl)nc1 | 0 | 0 | 0 | 0 | 0 | 2.1 | 0
CC(C)(C)N/N=C/c1c(O)n(-c2ccc(Cl)cn2)c(=O)c2ccccc12 | 0 | 0 | 0 | 0 | 0 | 2.03 | -93.3
C/C(=N/NC(=O)c1cc(-c2ccc(Br)s2)[nH]n1)c1ccco1 | 0 | 0 | 0 | 0 | 0 | 2.1 | 0
NNC(=O)Nc1cccc(C(F)(F)F)c1 | 0 | 0 | 0 | 0 | 0 | 0 | -

Compound activity deposited in PubChem BioAssay by Sanford-Burnham Center for Chemical Genomics.
